Experiments:
Safety monitoring = type: in vivo, human; details: safety analysis set; BAY groups N = 13, prednisolone N = 12; 7 days b.i.d.
[1] = system: LPS (TLR4 agonist)-driven cytokine release in whole blood; test: Ex vivo whole blood challenge with LPS; type: cell-based, human
Method in brief: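 Blood was drawn from healthy men, 12 per arm, at two baselines (Day −1, Day 1) and on Day 6 of oral twice-daily dosing. Challenges were run in duplicate at 37°C for 24 h: LPS 0.1 ng/mL or R848 0.35 μg/mL in prefilled culture tubes, and IL-1β 125 ng/mL in sodium heparin tubes. Supernatant cytokines were measured by multiplex immunoassay.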

[2] = system: LPS (TLR4)-driven TNF-α release in whole blood; details: 120 mg b.i.d. BAY1834845, 100 mg b.i.d. BAY1830839; ref multiple ascending dose phase I studies; cited from earlier work
[3] = 120 mg b.i.d. BAY1834845, 100 mg b.i.d. BAY1830839; ref multiple ascending dose phase I studies; cited from earlier work
[4] = system: imiquimod (IMQ)-induced psoriasis; details: mice, compared with vehicle; cited from earlier work
[5] = PK in plasma and skin suction blister fluid; type: in vivo, human; details: for Individual suction blister fluid versus plasma ratio, geometric mean (CV): Day 6; for Total concentration in blister fluid, geometric mean (CV): Day 6, 2–4 h after drug intake, unchallenged skin
Method in brief: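 Healthy men, 12 per arm, took test compound orally twice daily for 7 days. Total drug was measured in plasma and suction blister fluid on Day 6, […], and reported as geometric mean (CV). Blister-fluid-to-plasma ratios were calculated per subject.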

[6] = system: imiquimod (IMQ)-induced skin inflammation (TLR7 activation); test: IMQ skin challenge: skin perfusion; type: in vivo, human; details: for Erythema: GMR of treatment effect vs. placebo (90% CrI): same dosing; for Clinical evaluation of skin reactions (visual grading): vs placebo
Method in brief: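 Healthy men (12 per arm) took test compound (120 or 100 mg), placebo or prednisolone 20 mg b.i.d. orally for 7 days. From Day 3, 5% imiquimod cream (100 mg) went daily on tape-stripped back skin under 12-mm occlusion chambers for 3 days. Erythema (3D imaging), LSCI perfusion and CEA were read at baseline, 24, 48 and 72 h. Bayesian repeated-measures ANCOVA used log-transformed change from baseline.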

[7] = system: LPS-driven systemic inflammation (TLR4 activation); test: Systemic intravenous LPS challenge; type: in vivo, human; details: for Mild increase in core temperature after LPS: 2–6 h after i.v. LPS challenge; for LPS-driven increases in systolic blood pressure and pulse rate / Anti-inflammatory cytokine IL-10 after LPS challenge: compared with placebo; for Suppression of circulating TNF-α response vs. placebo / Anti-inflammatory cytokine IL-10 after LPS challenge / LPS-induced increases in IL-8, CRP and procalcitonin / IL-6 (blood): GMR of treatment effect vs. placebo (90% CrI) / TNF-α (blood): GMR of treatment effect vs. placebo (90% CrI): i.v. LPS challenge; for Suppression of circulating TNF-α response vs. placebo: averaged 0.5 to 6 h after LPS; for LPS-induced increases in IL-8, CRP and procalcitonin: vs placebo; for IL-6 (blood): GMR of treatment effect vs. placebo (90% CrI) / TNF-α (blood): GMR of treatment effect vs. placebo (90% CrI): same dosing
Method in brief: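 On Day 7 of twice-daily oral treatment (12 healthy men per arm), purified E. coli O113 LPS 1 ng/kg in glucose 2.5%–NaCl 0.45% was given as a 2-min i.v. infusion. Hydration infusion ran from 2 h before to 6 h after. Cytokines, acute phase proteins, leukocytes, pulse, blood pressure and temperature were followed from 0.5 to 24 h. Bayesian repeated-measures ANCOVA gave GMR vs placebo (90% CrI).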

[8] = system: imiquimod (IMQ)-induced skin inflammation (TLR7 activation); test: Skin suction blister fluid analysis after IMQ challenge; type: in vivo, human; details: for Responses of CD8+ T cells and dendritic cells in suction blister fluid: 72 h after start of IMQ challenge; for IMQ-driven IP-10 and MxA in skin suction blister exudate: analysis on Day 6
Method in brief: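 Suction blisters were raised by negative-pressure device on imiquimod-inflamed back skin at baseline and 24, 48 and 72 h after challenge start. Subjects were healthy men, 12 per arm, on oral twice-daily treatment begun 2 days before challenge. Blister fluid was analysed for immune cell subsets by flow cytometry and for cytokines/chemokines by multiplex immunoassay.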

IL-1β-induced cytokines = details: upregulation in comparison with vehicle control also reported; cited from earlier work

For CC(C)(O)CCn1cc2cc(NC(=O)c3cccc(C(F)(F)F)n3)c(C(C)(C)O)cc2n1 [BAY1830839], the “Any treatment-emergent AE” value (Safety monitoring) was 8 (61.5%) n (%) of participants, the “Inhibition of TLR4-driven IL-6 in ex vivo whole blood challenge” value [1] was 73% and the “Inhibition of TLR4-driven TNF-α in ex vivo whole blood challenge” value [1] was 75%. The “Mean suppression of TNFα (TLR4-cytokine release in ex vivo whole blood assay)” value [2] was 70%, the Systemic exposure [3] was 4.3 (42.8%) mg/L and the “Severity of psoriasis-like lesions; extent of erythema, skin thickening and scaling” value [4] was “significantly reduced”. For the same compound, the “Individual suction blister fluid versus plasma ratio, geometric mean (CV)” value [5] was 0.59 (16.2%), the “Total concentration in blister fluid, geometric mean (CV)” value [5] was 3.0 (28.3%) mg/L and the “Erythema: GMR of treatment effect vs. placebo (90% CrI)” value (shortened to “Erythema: GMR … (90% CrI)”) [6] was 0.83. The “Erythema: GMR … (90% CrI)” value ([6]; listed as BAY 1830839) was 0.83 (0.67, 0.99), the “Clinical evaluation of skin reactions (visual grading)” value [6] was “less severe inflammatory reaction” and the “Mild increase in core temperature after LPS” value [7] was “without suppressing”. The “LPS-driven increases in systolic blood pressure and pulse rate” value [7] was “suppressed”, the “Suppression of circulating TNF-α response vs. placebo” value [7] was no less than 80% and the “Anti-inflammatory cytokine IL-10 after LPS challenge” value [7] was “did not lead to an increase”. For the same compound, the “LPS-induced increases in IL-8, CRP and procalcitonin” value [7] was “inhibited”, the “IL-6 (blood): GMR of treatment effect vs. placebo (90% CrI)” value (from here on “IL-6 (blood): GMR … (90% CrI)”) [7] was 0.26 (0.17, 0.34) and the “TNF-α (blood): GMR of treatment effect vs. placebo (90% CrI)” value (from here on “TNF-α (blood): GMR … (90% CrI)”) [7] was 0.14 (0.09, 0.19). The “Responses of CD8+ T cells and dendritic cells in suction blister fluid” value [8] was “suppressed” and the “IMQ-driven IP-10 and MxA in skin suction blister exudate” value (shortened to “IMQ-driven IP-10 and MxA”) [8] was “strongly suppressed”.
In the case of CC(C)(O)c1cc2nn(CCS(C)(=O)=O)cc2cc1NC(=O)c1cccc(C(F)(F)F)n1 [BAY1834845, zabedosertib], the “Inhibition of TLR4-driven IL-6 in ex vivo whole blood challenge” value [1] is given as “approximately 50%”, the “Inhibition of TLR4-driven TNF-α in ex vivo whole blood challenge” value [1] is given as “approximately 50%” and the “Mean suppression of TNFα (TLR4-cytokine release in ex vivo whole blood assay)” value [2] is given as 40%. For the same compound, the Systemic exposure [3] was 5.2 (19.4%) mg/L, the “Severity of psoriasis-like lesions; extent of erythema, skin thickening and scaling” value [4] was “significantly reduced” and the “Individual suction blister fluid versus plasma ratio, geometric mean (CV)” value [5] was 0.43 (22.7%). For the same compound, the “Total concentration in blister fluid, geometric mean (CV)” value [5] was 2.6 (32.3%) mg/L, the “Erythema: GMR … (90% CrI)” value [6] was 0.75 and the “Erythema: GMR … (90% CrI)” value ([6]; listed as BAY 1834845) was 0.75 (0.60, 0.89). For the same compound, the “Clinical evaluation of skin reactions (visual grading)” value [6] was “less severe inflammatory reaction”, the “Mild increase in core temperature after LPS” value [7] was “without suppressing” and the “LPS-driven increases in systolic blood pressure and pulse rate” value [7] was “suppressed”. The “Suppression of circulating TNF-α response vs. placebo” value [7] was no less than 80%, the “Anti-inflammatory cytokine IL-10 after LPS challenge” value [7] was “did not lead to an increase” and the “LPS-induced increases in IL-8, CRP and procalcitonin” value [7] was “inhibited”. For the same compound, the “IL-6 (blood): GMR … (90% CrI)” value [7] was 0.27 (0.18, 0.36), the “TNF-α (blood): GMR … (90% CrI)” value [7] was 0.20 (0.13, 0.27) and the “Responses of CD8+ T cells and dendritic cells in suction blister fluid” value [8] was “suppressed”. For the same compound, the “IMQ-driven IP-10 and MxA” value [8] was “strongly suppressed”.
In the case of CC[C@@H]1[C@H](F)C(=O)N[C@@H]1COc1nccc2cc(C(N)=O)c(OC)cc12 [PF‐06650833], the “Effects on IL-1β-induced cytokines” value (IL-1β-induced cytokines) is listed as “weak effects”.
With C[C@]12C=CC(=O)C=C1CC[C@@H]1[C@@H]2[C@@H](O)C[C@@]2(C)[C@H]1CC[C@]2(O)C(=O)CO [Prednisolone, prednisolone, reference compound] the “Erythema: GMR … (90% CrI)” value [6] was 0.86 (0.69, 1.02), the “Erythema: GMR … (90% CrI)” value ([6]; listed as prednisolone) was 0.86 and the “Anti-inflammatory cytokine IL-10 after LPS challenge” value [7] was “induced”. For the same compound, the “IL-6 (blood): GMR … (90% CrI)” value [7] was 0.31 (0.21, 0.41), the “TNF-α (blood): GMR … (90% CrI)” value [7] was 0.31 (0.20, 0.41) and the “Responses of CD8+ T cells and dendritic cells in suction blister fluid” value [8] was “suppressed”. For the same compound, the “Responses of NK cells and classical monocytes in suction blister fluid” value ([8]; 72 h post-challenge, after preceding increase up to 48 h) was “markedly suppressed” and the “IMQ-driven IP-10 and MxA” value [8] was “strongly suppressed”.
